Source: ChEMBL document CHEMBL1122821, “Synthesis and some pharmacological properties of 18 potent O-alkyltyrosine-substituted antagonists of the vasopressor responses to arginine-vasopressin” (J Med Chem, 1985)

Legend:
Rattus norvegicus [1] = species on record: Rattus norvegicus; experiment: In vitro anti-oxytocic potency was evaluated in the absence of Mg2+; type: functional; conditions: read-out: pA2 (converted)
Summary of the method: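 Isolated rat uterus in medium containing no Mg2+. USP posterior pituitary reference standard used as agonist. In vitro pA2 values were derived as in Bankowski et al.; means ± SE.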

Rattus norvegicus [2] = experiment: In vivo anti-vasopressor activity measured as the negative logarithm of the effective dose / the estimated volume of distribution (67 mL/kg); type: ADME, organism-based; conditions: read-out: pA2 (converted)
Summary of the method: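 Rats treated with phenoxybenzamine under urethane anesthesia. Pressor responses to the USP posterior pituitary standard were given intravenously. Effective dose (nmol/kg) was interpolated on a log scale; means ± SE of at least four estimates. pA2 = −log(effective dose / 67 mL/kg).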

Rattus norvegicus [3] = species on record: Rattus norvegicus; experiment: In vitro anti-oxytocic potency was evaluated in the presence of 0.5 mM of Mg2+; type: functional; conditions: read-out: pA2 (converted)
Summary of the method: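 Isolated rat uterus in medium containing 0.5 mM Mg2+. USP posterior pituitary reference standard used as agonist. In vitro pA2 values were derived as in Bankowski et al.; means ± SE.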

Rattus norvegicus [4] = experiment: In vivo antidiuretic activity in rats under ethanol anesthesia.; type: functional, Urine
Summary of the method: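 Rats under ethanol anesthesia, with the USP posterior pituitary reference standard as reference. Agonistic activity is expressed in units per milligram.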

Structure (SMILES)	Kb (Rattus norvegicus [1])	Kb (Rattus norvegicus [2])	Kb (Rattus norvegicus [3])	Activity (Rattus norvegicus [4])
CCOc1ccc(C[C@@H]2NC(=O)CC(CC)(CC)SSC[C@@H](C(=O)N3CCC[C@H]3C(=O)N[C@H](CCCN=C(N)N)C(=O)NCC(N)=O)NC(=O)[C@H](CC(N)=O)NC(=O)[C@H](C(C)C)NC(=O)[C@H](Cc3ccccc3)NC2=O)cc1 [listing 1 of 2 here]	10.5 nM	6.46 nM	12.9 nM	–
COc1ccc(C[C@@H]2NC(=O)CC(C)(C)SSC[C@@H](C(=O)N3CCC[C@H]3C(=O)N[C@H](CCCN=C(N)N)C(=O)NCC(N)=O)NC(=O)[C@H](CC(N)=O)NC(=O)[C@H](CCC(N)=O)NC(=O)[C@H](Cc3ccccc3)NC2=O)cc1	24.5 nM	11 nM	57.5 nM	3.5 units/mg
COc1ccc(C[C@@H]2NC(=O)CC(C)(C)SSC[C@@H](C(=O)N3CCC[C@H]3C(=O)N[C@H](CCCN=C(N)N)C(=O)NCC(N)=O)NC(=O)[C@H](CC(N)=O)NC(=O)[C@H](C(C)C)NC(=O)[C@H](Cc3ccccc3)NC2=O)cc1 [listing 1 of 2 here]	–	–	–	3.2 units/mg
CCOc1ccc(C[C@@H]2NC(=O)CC(C)(C)SSC[C@@H](C(=O)N3CCC[C@H]3C(=O)N[C@@H](CCCN=C(N)N)C(=O)NCC(N)=O)NC(=O)[C@H](CC(N)=O)NC(=O)[C@H](CCC(N)=O)NC(=O)[C@H](Cc3ccccc3)NC2=O)cc1 [listing 1 of 2 here]	7.59 nM	3.98 nM	44.7 nM	–
CCC1(CC)CC(=O)N[C@@H](Cc2ccc(OC)cc2)C(=O)N[C@@H](Cc2ccccc2)C(=O)N[C@@H](CCC(N)=O)C(=O)N[C@@H](CC(N)=O)C(=O)N[C@H](C(=O)N2CCC[C@H]2C(=O)NC(CCCN=C(N)N)C(=O)NCC(N)=O)CSS1 (stereo in doubt) [listing 1 of 2 here]	19.1 nM	2.69 nM	7.94 nM	–
CCC1(CC)CC(=O)N[C@@H](Cc2ccc(OC)cc2)C(=O)N[C@@H](Cc2ccccc2)C(=O)N[C@@H](CCC(N)=O)C(=O)N[C@@H](CC(N)=O)C(=O)N[C@H](C(=O)N2CCC[C@H]2C(=O)NC(CCCN=C(N)N)C(=O)NCC(N)=O)CSS1 (stereo in doubt) [listing 2 of 2 here]	–	–	–	0.019 units/mg
CCC1(CC)CC(=O)N[C@@H](Cc2ccc(OC)cc2)C(=O)N[C@@H](Cc2ccccc2)C(=O)N[C@@H](C(C)C)C(=O)N[C@@H](CC(N)=O)C(=O)N[C@H](C(=O)N2CCC[C@H]2C(=O)N[C@H](CCCN=C(N)N)C(=O)NCC(N)=O)CSS1 [listing 1 of 2 here]	18.6 nM	4.47 nM	11.7 nM	–
COc1ccc(C[C@@H]2NC(=O)CC(C)(C)SSC[C@@H](C(=O)N3CCC[C@H]3C(=O)N[C@H](CCCN=C(N)N)C(=O)NCC(N)=O)NC(=O)[C@H](CC(N)=O)NC(=O)[C@H](C(C)C)NC(=O)[C@H](Cc3ccccc3)NC2=O)cc1 [listing 2 of 2 here]	31.6 nM	14.5 nM	21.4 nM	–
COc1ccc(C[C@@H]2NC(=O)CC3(CCCCC3)SSC[C@@H](C(=O)N3CCC[C@H]3C(=O)N[C@H](CCCN=C(N)N)C(=O)NCC(N)=O)NC(=O)[C@H](CC(N)=O)NC(=O)[C@H](CCC(N)=O)NC(=O)[C@H](Cc3ccccc3)NC2=O)cc1	7.41 nM	2.4 nM	57.5 nM	0.31 units/mg
COc1ccc(C[C@@H]2NC(=O)CC3(CCCCC3)SSC[C@@H](C(=O)N3CCC[C@H]3C(=O)NC(CCCN=C(N)N)C(=O)NCC(N)=O)NC(=O)[C@H](CC(N)=O)NC(=O)[C@H](CCC(N)=O)NC(=O)[C@H](Cc3ccccc3)NC2=O)cc1 (stereo in doubt)	28.2 nM	3.89 nM	15.5 nM	0.23 units/mg
COc1ccc(C[C@@H]2NC(=O)CC(C)(C)SSC[C@@H](C(=O)N3CCC[C@H]3C(=O)N[C@@H](CCCN=C(N)N)C(=O)NCC(N)=O)NC(=O)[C@H](CC(N)=O)NC(=O)[C@H](C(C)C)NC(=O)[C@H](Cc3ccccc3)NC2=O)cc1 [listing 1 of 2 here]	3.72 nM	4.37 nM	12.6 nM	–
CCOc1ccc(C[C@@H]2NC(=O)CC(C)(C)SSC[C@@H](C(=O)N3CCC[C@H]3C(=O)NC(CCCN=C(N)N)C(=O)NCC(N)=O)NC(=O)[C@H](CC(N)=O)NC(=O)[C@H](CCC(N)=O)NC(=O)[C@H](Cc3ccccc3)NC2=O)cc1 (stereo in doubt) [listing 1 of 2 here]	14.1 nM	5.37 nM	38.9 nM	–
CCOc1ccc(C[C@@H]2NC(=O)CC(CC)(CC)SSC[C@@H](C(=O)N3CCC[C@H]3C(=O)N[C@@H](CCCN=C(N)N)C(=O)NCC(N)=O)NC(=O)[C@H](CC(N)=O)NC(=O)[C@H](C(C)C)NC(=O)[C@H](Cc3ccccc3)NC2=O)cc1 [listing 1 of 2 here]	–	–	–	0.1 units/mg
CCOc1ccc(C[C@@H]2NC(=O)CC(C)(C)SSC[C@@H](C(=O)N3CCC[C@H]3C(=O)N[C@H](CCCN=C(N)N)C(=O)NCC(N)=O)NC(=O)[C@H](CC(N)=O)NC(=O)[C@H](C(C)C)NC(=O)[C@H](Cc3ccccc3)NC2=O)cc1 [listing 1 of 2 here]	15.1 nM	3.47 nM	26.9 nM	–
CCOc1ccc(C[C@@H]2NC(=O)CC(CC)(CC)SSC[C@@H](C(=O)N3CCC[C@H]3C(=O)N[C@H](CCCN=C(N)N)C(=O)NCC(N)=O)NC(=O)[C@H](CC(N)=O)NC(=O)[C@H](C(C)C)NC(=O)[C@H](Cc3ccccc3)NC2=O)cc1 [listing 2 of 2 here]	–	–	–	0.07 units/mg
CCC1(CC)CC(=O)N[C@@H](Cc2ccc(OC)cc2)C(=O)N[C@@H](Cc2ccccc2)C(=O)N[C@@H](CCC(N)=O)C(=O)N[C@@H](CC(N)=O)C(=O)N[C@H](C(=O)N2CCC[C@H]2C(=O)N[C@@H](CCCN=C(N)N)C(=O)NCC(N)=O)CSS1 [listing 1 of 2 here]	11 nM	2.95 nM	6.46 nM	–

Structure (SMILES)	Kb (Rattus norvegicus [1])	Kb (Rattus norvegicus [2])	Kb (Rattus norvegicus [3])	Activity (Rattus norvegicus [4])
CCOc1ccc(C[C@@H]2NC(=O)CC(CC)(CC)SSC[C@@H](C(=O)N3CCC[C@H]3C(=O)N[C@@H](CCCN=C(N)N)C(=O)NCC(N)=O)NC(=O)[C@H](CC(N)=O)NC(=O)[C@H](CCC(N)=O)NC(=O)[C@H](Cc3ccccc3)NC2=O)cc1 [listing 1 of 2 here]	–	–	–	0.035 units/mg
CCC1(CC)CC(=O)N[C@@H](Cc2ccc(OC)cc2)C(=O)N[C@@H](Cc2ccccc2)C(=O)N[C@@H](CCC(N)=O)C(=O)N[C@@H](CC(N)=O)C(=O)N[C@H](C(=O)N2CCC[C@H]2C(=O)N[C@@H](CCCN=C(N)N)C(=O)NCC(N)=O)CSS1 [listing 2 of 2 here]	–	–	–	0.066 units/mg
CCOc1ccc(C[C@@H]2NC(=O)CC(C)(C)SSC[C@@H](C(=O)N3CCC[C@H]3C(=O)N[C@@H](CCCN=C(N)N)C(=O)NCC(N)=O)NC(=O)[C@H](CC(N)=O)NC(=O)[C@H](C(C)C)NC(=O)[C@H](Cc3ccccc3)NC2=O)cc1 [listing 1 of 2 here]	2.29 nM	8.51 nM	21.9 nM	–
CCOc1ccc(C[C@@H]2NC(=O)CC(C)(C)SSC[C@@H](C(=O)N3CCC[C@H]3C(=O)N[C@@H](CCCN=C(N)N)C(=O)NCC(N)=O)NC(=O)[C@H](CC(N)=O)NC(=O)[C@H](C(C)C)NC(=O)[C@H](Cc3ccccc3)NC2=O)cc1 [listing 2 of 2 here]	–	–	–	0.62 units/mg
CCOc1ccc(C[C@@H]2NC(=O)CC(CC)(CC)SSC[C@@H](C(=O)N3CCC[C@H]3C(=O)N[C@H](CCCN=C(N)N)C(=O)NCC(N)=O)NC(=O)[C@H](CC(N)=O)NC(=O)[C@H](CCC(N)=O)NC(=O)[C@H](Cc3ccccc3)NC2=O)cc1 [listing 1 of 2 here]	70.8 nM	4.68 nM	28.8 nM	–
CCOc1ccc(C[C@@H]2NC(=O)CC(C)(C)SSC[C@@H](C(=O)N3CCC[C@H]3C(=O)N[C@H](CCCN=C(N)N)C(=O)NCC(N)=O)NC(=O)[C@H](CC(N)=O)NC(=O)[C@H](C(C)C)NC(=O)[C@H](Cc3ccccc3)NC2=O)cc1 [listing 2 of 2 here]	–	–	–	0.2 units/mg
CCOc1ccc(C[C@@H]2NC(=O)CC(C)(C)SSC[C@@H](C(=O)N3CCC[C@H]3C(=O)NC(CCCN=C(N)N)C(=O)NCC(N)=O)NC(=O)[C@H](CC(N)=O)NC(=O)[C@H](CCC(N)=O)NC(=O)[C@H](Cc3ccccc3)NC2=O)cc1 (stereo in doubt) [listing 2 of 2 here]	–	–	–	0.23 units/mg
CCC1(CC)CC(=O)N[C@@H](Cc2ccc(OC)cc2)C(=O)N[C@@H](Cc2ccccc2)C(=O)N[C@@H](C(C)C)C(=O)N[C@@H](CC(N)=O)C(=O)N[C@H](C(=O)N2CCC[C@H]2C(=O)N[C@H](CCCN=C(N)N)C(=O)NCC(N)=O)CSS1 [listing 2 of 2 here]	–	–	–	0.11 units/mg
CCOc1ccc(C[C@@H]2NC(=O)CC(CC)(CC)SSC[C@@H](C(=O)N3CCC[C@H]3C(=O)N[C@@H](CCCN=C(N)N)C(=O)NCC(N)=O)NC(=O)[C@H](CC(N)=O)NC(=O)[C@H](CCC(N)=O)NC(=O)[C@H](Cc3ccccc3)NC2=O)cc1 [listing 2 of 2 here]	3.72 nM	3.47 nM	10 nM	–
CCC1(CC)CC(=O)N[C@@H](Cc2ccc(OC)cc2)C(=O)N[C@@H](Cc2ccccc2)C(=O)N[C@@H](C(C)C)C(=O)N[C@@H](CC(N)=O)C(=O)N[C@H](C(=O)N2CCC[C@H]2C(=O)N[C@@H](CCCN=C(N)N)C(=O)NCC(N)=O)CSS1 [listing 1 of 2 here]	–	–	–	0.24 units/mg
CCOc1ccc(C[C@@H]2NC(=O)CC(C)(C)SSC[C@@H](C(=O)N3CCC[C@H]3C(=O)N[C@@H](CCCN=C(N)N)C(=O)NCC(N)=O)NC(=O)[C@H](CC(N)=O)NC(=O)[C@H](CCC(N)=O)NC(=O)[C@H](Cc3ccccc3)NC2=O)cc1 [listing 2 of 2 here]	–	–	–	0.59 units/mg
COc1ccc(C[C@@H]2NC(=O)CC(C)(C)SSC[C@@H](C(=O)N3CCC[C@H]3C(=O)N[C@@H](CCCN=C(N)N)C(=O)NCC(N)=O)NC(=O)[C@H](CC(N)=O)NC(=O)[C@H](C(C)C)NC(=O)[C@H](Cc3ccccc3)NC2=O)cc1 [listing 2 of 2 here]	–	–	–	2.9 units/mg
CCC1(CC)CC(=O)N[C@@H](Cc2ccc(OC)cc2)C(=O)N[C@@H](Cc2ccccc2)C(=O)N[C@@H](C(C)C)C(=O)N[C@@H](CC(N)=O)C(=O)N[C@H](C(=O)N2CCC[C@H]2C(=O)N[C@@H](CCCN=C(N)N)C(=O)NCC(N)=O)CSS1 [listing 2 of 2 here]	2.57 nM	5.13 nM	11.7 nM	–
CCOc1ccc(C[C@@H]2NC(=O)CC(CC)(CC)SSC[C@@H](C(=O)N3CCC[C@H]3C(=O)N[C@@H](CCCN=C(N)N)C(=O)NCC(N)=O)NC(=O)[C@H](CC(N)=O)NC(=O)[C@H](C(C)C)NC(=O)[C@H](Cc3ccccc3)NC2=O)cc1 [listing 2 of 2 here]	7.41 nM	3.8 nM	37.2 nM	–
CCOc1ccc(C[C@@H]2NC(=O)CC(CC)(CC)SSC[C@@H](C(=O)N3CCC[C@H]3C(=O)N[C@H](CCCN=C(N)N)C(=O)NCC(N)=O)NC(=O)[C@H](CC(N)=O)NC(=O)[C@H](CCC(N)=O)NC(=O)[C@H](Cc3ccccc3)NC2=O)cc1 [listing 2 of 2 here]	–	–	–	0.0003 units/mg
